ChEMBL document CHEMBL2177098, “Synthesis and evaluation of novel ¹⁸F labeled 2-pyridinylbenzoxazole and 2-pyridinylbenzothiazole derivatives as ligands for positron emission tomography (PET) imaging of β-amyloid plaques” (J Med Chem, 2012)

Assays:
[1] = Displacement of [125I]-IMPY from amyloid beta (1 to 42) fibrils after 2 hrs by gamma-counting analysis
In short: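 Competition binding with aggregated Aβ1-42 fibrils and [125I]IMPY (60000−100000 cpm/100 μL) in 0.05% BSA (1 mL total); inhibitors 10⁻⁴−10^−8.5 M in ethanol. Incubated 37 °C for 2 h, then GF/B vacuum filtration with PBS (0.02 M, pH 7.4) washes and γ counting. Three repeats; IC50 converted to Ki by Cheng−Prusoff.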

Brain [2] = experiment: Ratio of drug uptake in brain at 2 mins to drug uptake in brain at 60 mins in iv dosed ICR mouse; type: ADME, organism-based; settings: in vivo
Bone [3] = experiment: Drug uptake in ICR mouse bone at 370 kBq/100 ul, iv at 2 mins by gamma-counting analysis; type: ADME, organism-based, Bone element; settings: in vivo
In short: (§1)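 Male ICR mice (5 weeks, about 20 g) got 18F tracer in saline (370 KBq per 100 μL) via tail vein; n = 5 per time point, killed at 2, 10, 30, 60 min. Organs weighed and γ-counted; percent dose per gram wet tissue from comparison with diluted injectate aliquots.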

Stomach [4] = experiment: Drug uptake in ICR mouse stomach assessed per organ at 370 kBq/100 ul, iv at 2 mins by gamma-counting analysis; type: ADME, organism-based; settings: in vivo
In short: (§2)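 Male ICR mice (5 weeks, about 20 g) got 18F tracer in saline (370 KBq per 100 μL) via tail vein; n = 5 per time point, killed at 2, 10, 30, 60 min. Organs removed and γ-counted against diluted injectate; expressed as % injected dose per organ.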

Lung [5] = experiment: Drug uptake in ICR mouse lung at 370 kBq/100 ul, iv at 60 mins by gamma-counting analysis; type: ADME, organism-based; settings: in vivo, 1 h; in short: as §1
Heart [6] = experiment: Drug uptake in ICR mouse heart at 370 kBq/100 ul, iv at 2 mins by gamma-counting analysis; type: ADME, organism-based; settings: in vivo; in short: as §1
Lung [7] = experiment: Drug uptake in ICR mouse lung at 370 kBq/100 ul, iv at 30 mins by gamma-counting analysis; type: ADME, organism-based; settings: in vivo, 0.5 h; in short: as §1
Brain [8] = experiment: Drug uptake in healthy human brain at 370 KBq/100 ul after 1 hr by autoradiographic analysis; type: ADME, tissue-based; settings: in vitro
Bone [9] = experiment: Drug uptake in ICR mouse bone at 370 kBq/100 ul, iv at 30 mins by gamma-counting analysis; type: ADME, organism-based, Bone element; settings: in vivo, 0.5 h; in short: as §1
Stomach [10] = experiment: Drug uptake in ICR mouse stomach assessed per organ at 370 kBq/100 ul, iv at 10 mins by gamma-counting analysis; type: ADME, organism-based; settings: in vivo; in short: as §2
Intestine [11] = experiment: Drug uptake in ICR mouse intestine assessed per organ at 370 kBq/100 ul, iv at 2 mins by gamma-counting analysis; type: ADME, organism-based; settings: in vivo; in short: as §2
Lung [12] = experiment: Drug uptake in ICR mouse lung at 370 kBq/100 ul, iv at 10 mins by gamma-counting analysis; type: ADME, organism-based; settings: in vivo; in short: as §1
Brain [13] = experiment: Drug uptake in ICR mouse brain at 370 kBq/100 ul, iv at 10 mins by gamma-counting analysis; type: ADME, organism-based; settings: in vivo; in short: as §1
Stomach [14] = experiment: Drug uptake in ICR mouse stomach assessed per organ at 370 kBq/100 ul, iv at 30 mins by gamma-counting analysis; type: ADME, organism-based; settings: in vivo, 0.5 h; in short: as §2
[15] = n-Octanol-PBS buffer partition coefficient, log D of the compound at 1.5 MBq after 3 mins at pH 7.4; type: physicochemical
In short: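 The tracer was partitioned between n-octanol and PBS by vortexing for 3 min at room temperature, then centrifuged for 5 min at 3000 rpm. Samples of the octanol (50 μL) and aqueous (500 μL) layers were counted. log D is the log of the octanol/PBS counts-per-gram ratio. The octanol layer was repartitioned until values were consistent. Measured in triplicate and repeated three times.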

Bone [16] = experiment: Drug uptake in ICR mouse bone at 370 kBq/100 ul, iv at 10 mins by gamma-counting analysis; type: ADME, organism-based, Bone element; settings: in vivo; in short: as §1
Brain [17] = experiment: Ratio of drug uptake in brain at 2 mins to drug uptake in brain at 60 mins in ICR mouse at 370 KBq/100 ul, iv; type: ADME, organism-based; settings: in vivo
In short: (§3)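 Normal male ICR mice (5 weeks, about 20 g) received the ¹⁸F tracer in saline (370 KBq per 100 μL) by tail-vein injection. Groups of n = 5 were killed at 2, 10, 30 and 60 min. Organs were removed, weighed and γ-counted against diluted aliquots of the injectate, giving % dose per gram. Stomach and intestine were expressed per organ. The brain ratio is 2 min/60 min uptake. Values are mean ± SD.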

Blood [18] = experiment: Drug uptake in ICR mouse blood at 370 kBq/100 ul, iv at 10 mins by gamma-counting analysis; type: ADME, organism-based; settings: in vivo; in short: as §1
Spleen [19] = experiment: Drug uptake in ICR mouse spleen at 370 kBq/100 ul, iv at 10 mins by gamma-counting analysis; type: ADME, organism-based; settings: in vivo; in short: as §1
Heart [20] = experiment: Drug uptake in ICR mouse heart at 370 kBq/100 ul, iv at 30 mins by gamma-counting analysis; type: ADME, organism-based; settings: in vivo, 0.5 h; in short: as §1
Spleen [21] = experiment: Drug uptake in ICR mouse spleen at 370 kBq/100 ul, iv at 30 mins by gamma-counting analysis; type: ADME, organism-based; settings: in vivo, 0.5 h; in short: as §1
Lung [22] = experiment: Drug uptake in ICR mouse lung at 370 kBq/100 ul, iv at 2 mins by gamma-counting analysis; type: ADME, organism-based; settings: in vivo; in short: as §1
Blood [23] = experiment: Drug uptake in ICR mouse blood at 370 kBq/100 ul, iv at 60 mins by gamma-counting analysis; type: ADME, organism-based; settings: in vivo, 1 h; in short: as §1
Brain [24] = experiment: Drug uptake in ICR mouse brain at 370 kBq/100 ul, iv at 60 mins by gamma-counting analysis; type: ADME, organism-based; settings: in vivo, 1 h; in short: as §1
Blood [25] = experiment: Drug uptake in ICR mouse blood at 370 kBq/100 ul, iv at 2 mins by gamma-counting analysis; type: ADME, organism-based; settings: in vivo; in short: as §1
Liver [26] = experiment: Drug uptake in ICR mouse liver at 370 kBq/100 ul, iv at 2 mins by gamma-counting analysis; type: ADME, organism-based; settings: in vivo; in short: as §1
Kidney [27] = experiment: Drug uptake in ICR mouse kidney at 370 kBq/100 ul, iv at 30 mins by gamma-counting analysis; type: ADME, organism-based; settings: in vivo, 0.5 h; in short: as §1
Liver [28] = experiment: Drug uptake in ICR mouse liver at 370 kBq/100 ul, iv at 10 mins by gamma-counting analysis; type: ADME, organism-based; settings: in vivo; in short: as §1
Kidney [29] = experiment: Drug uptake in ICR mouse kidney at 370 kBq/100 ul, iv at 10 mins by gamma-counting analysis; type: ADME, organism-based; settings: in vivo; in short: as §1
Liver [30] = experiment: Drug uptake in ICR mouse liver at 370 kBq/100 ul, iv at 30 mins by gamma-counting analysis; type: ADME, organism-based; settings: in vivo, 0.5 h; in short: as §1
Heart [31] = experiment: Drug uptake in ICR mouse heart at 370 kBq/100 ul, iv at 60 mins by gamma-counting analysis; type: ADME, organism-based; settings: in vivo, 1 h; in short: as §1
Spleen [32] = experiment: Drug uptake in ICR mouse spleen at 370 kBq/100 ul, iv at 2 mins by gamma-counting analysis; type: ADME, organism-based; settings: in vivo; in short: as §1
Stomach [33] = experiment: Drug uptake in ICR mouse stomach assessed per organ at 370 kBq/100 ul, iv at 60 mins by gamma-counting analysis; type: ADME, organism-based; settings: in vivo, 1 h; in short: as §3
Intestine [34] = experiment: Drug uptake in ICR mouse intestine assessed per organ at 370 kBq/100 ul, iv at 30 mins by gamma-counting analysis; type: ADME, organism-based; settings: in vivo, 0.5 h; in short: as §2
Heart [35] = experiment: Drug uptake in ICR mouse heart at 370 kBq/100 ul, iv at 10 mins by gamma-counting analysis; type: ADME, organism-based; settings: in vivo; in short: as §1
Brain [36] = experiment: Drug uptake in wild type C57BL6 mouse brain at 370 KBq/100 ul after 1 hr by autoradiographic analysis; type: ADME, tissue-based; settings: in vitro
In short: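 Paraffin brain sections from 12-month-old male control C57BL6 mice were deparaffinized through xylene and graded ethanol, then held in PBS (0.2 M, pH 7.4) for 30 min. They were incubated with the ¹⁸F tracer (370 KBq per 100 μL) for 1 h at room temperature. Sections were washed in 40% EtOH, rinsed with water for 1 min, dried, and exposed to a phosphor plate for 2 h. The same sections were then stained with thioflavin S.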

Brain [37] = experiment: Drug uptake in ICR mouse brain at 370 kBq/100 ul, iv at 2 mins by gamma-counting analysis; type: ADME, organism-based; settings: in vivo; in short: as §1
Kidney [38] = experiment: Drug uptake in ICR mouse kidney at 370 kBq/100 ul, iv at 2 mins by gamma-counting analysis; type: ADME, organism-based; settings: in vivo; in short: as §1
Spleen [39] = experiment: Drug uptake in ICR mouse spleen at 370 kBq/100 ul, iv at 60 mins by gamma-counting analysis; type: ADME, organism-based; settings: in vivo, 1 h; in short: as §1
Intestine [40] = experiment: Drug uptake in ICR mouse intestine assessed per organ at 370 kBq/100 ul, iv at 60 mins by gamma-counting analysis; type: ADME, organism-based; settings: in vivo, 1 h; in short: as §2
Bone [41] = experiment: Drug uptake in ICR mouse bone at 370 kBq/100 ul, iv at 60 mins by gamma-counting analysis; type: ADME, organism-based, Bone element; settings: in vivo, 1 h; in short: as §1
Intestine [42] = experiment: Drug uptake in ICR mouse intestine assessed per organ at 370 kBq/100 ul, iv at 10 mins by gamma-counting analysis; type: ADME, organism-based; settings: in vivo; in short: as §2
Liver [43] = experiment: Drug uptake in ICR mouse liver at 370 kBq/100 ul, iv at 60 mins by gamma-counting analysis; type: ADME, organism-based; settings: in vivo, 1 h; in short: as §1
Blood [44] = experiment: Drug uptake in ICR mouse blood at 370 kBq/100 ul, iv at 30 mins by gamma-counting analysis; type: ADME, organism-based; settings: in vivo, 0.5 h; in short: as §1
Brain [45] = experiment: Drug uptake in ICR mouse brain at 370 kBq/100 ul, iv at 30 mins by gamma-counting analysis; type: ADME, organism-based; settings: in vivo, 0.5 h; in short: as §1
Kidney [46] = experiment: Drug uptake in ICR mouse kidney at 370 kBq/100 ul, iv at 60 mins by gamma-counting analysis; type: ADME, organism-based; settings: in vivo, 1 h; in short: as §1

CNc1ccc(/C=C/c2ccc(OCCOCCOCC[18F])cc2)cc1 [FLORBETABEN F18]
Ki [1]: 6.7 nM | Ratio (Brain [2]): 3.13

CNc1ccc(-c2nc3ccc(OCCOCCOCC[18F])cc3s2)cn1
Drug uptake (Bone [3]): 1.19 % ID/g | Drug uptake (Stomach [4]): 2.96 %ID | Drug uptake (Lung [5]): 1.93 % ID/g | Drug uptake (Heart [6]): 3.53 % ID/g | Drug uptake (Lung [7]): 3.11 % ID/g | Drug uptake (Brain [8]): Not Active | Drug uptake (Bone [9]): 1.33 % ID/g | Drug uptake (Stomach [10]): 9.44 %ID | Drug uptake (Intestine [11]): 5.69 %ID | Ki [1]: 9.3 nM | Drug uptake (Lung [12]): 3.36 % ID/g | Drug uptake (Brain [13]): 1.63 % ID/g | Drug uptake (Stomach [14]): 11.46 %ID | logD at 0.05 h [15]: 2.85 | Drug uptake (Bone [16]): 0.86 % ID/g | Ratio (Brain [17]): 1.77 | Drug uptake (Blood [18]): 4.25 % ID/g | Drug uptake (Spleen [19]): 2.05 % ID/g | Drug uptake (Heart [20]): 1.96 % ID/g | Drug uptake (Spleen [21]): 1.74 % ID/g | Drug uptake (Lung [22]): 5.53 % ID/g | Drug uptake (Blood [23]): 2.94 % ID/g | Drug uptake (Brain [24]): 1.26 % ID/g | Drug uptake (Blood [25]): 6.92 % ID/g | Drug uptake (Liver [26]): 15.22 % ID/g | Drug uptake (Kidney [27]): 3.12 % ID/g | Drug uptake (Liver [28]): 9.38 % ID/g | Drug uptake (Kidney [29]): 4.04 % ID/g | Drug uptake (Liver [30]): 8.16 % ID/g | Drug uptake (Heart [31]): 1.85 % ID/g | Drug uptake (Spleen [32]): 2.68 % ID/g | Drug uptake (Stomach [33]): 8.78 %ID | Drug uptake (Intestine [34]): 21.68 %ID | Drug uptake (Heart [35]): 2.16 % ID/g | Drug uptake (Brain [36]): Not Active | Drug uptake (Brain [37]): 2.23 % ID/g | Drug uptake (Kidney [38]): 6.02 % ID/g | Drug uptake (Spleen [39]): 1.49 % ID/g | Drug uptake (Intestine [40]): 18.6 %ID | Drug uptake (Bone [41]): 1.42 % ID/g | Drug uptake (Intestine [42]): 10.06 %ID | Drug uptake (Liver [43]): 4.12 % ID/g | Drug uptake (Blood [44]): 3.49 % ID/g | Drug uptake (Brain [45]): 1.31 % ID/g | Drug uptake (Kidney [46]): 2.66 % ID/g
